Relative binding affinity (RBA) data for nine compounds are collected here from ChEMBL document CHEMBL1154527, “Tethered indoles as functionalizable ligands for the estrogen receptor” (Bioorg Med Chem Lett, 2009).

In experiment [1] the target is Estrogen receptor beta (Homo sapiens) (UniProt Q92731). In words: Relative binding affinity to ERbeta by radiometric binding assay relative to estradiol. Put shortly: (§1)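 RBA values for the PAMAM-dendrimer conjugate are calculated from the concentration of attached ligand rather than that of the conjugate.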
Sequence of Estrogen receptor beta (Homo sapiens) (Q92731 whole entry): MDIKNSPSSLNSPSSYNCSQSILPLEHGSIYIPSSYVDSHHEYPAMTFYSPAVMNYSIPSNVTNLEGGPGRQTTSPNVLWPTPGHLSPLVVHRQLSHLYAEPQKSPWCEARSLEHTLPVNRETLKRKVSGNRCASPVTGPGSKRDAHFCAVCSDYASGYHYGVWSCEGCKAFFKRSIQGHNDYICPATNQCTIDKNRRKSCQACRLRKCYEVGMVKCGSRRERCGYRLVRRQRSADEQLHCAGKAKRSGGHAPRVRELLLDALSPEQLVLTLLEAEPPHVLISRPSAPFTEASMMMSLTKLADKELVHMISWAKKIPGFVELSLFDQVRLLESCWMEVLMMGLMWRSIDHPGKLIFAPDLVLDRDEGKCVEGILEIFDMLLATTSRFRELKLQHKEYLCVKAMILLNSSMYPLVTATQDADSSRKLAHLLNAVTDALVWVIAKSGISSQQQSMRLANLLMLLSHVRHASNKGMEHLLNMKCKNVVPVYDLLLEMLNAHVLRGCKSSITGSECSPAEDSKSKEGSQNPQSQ
For experiment [2], the target named is T1, Estrogen receptor (Homo sapiens) (UniProt P03372).
T1 sequence (whole entry): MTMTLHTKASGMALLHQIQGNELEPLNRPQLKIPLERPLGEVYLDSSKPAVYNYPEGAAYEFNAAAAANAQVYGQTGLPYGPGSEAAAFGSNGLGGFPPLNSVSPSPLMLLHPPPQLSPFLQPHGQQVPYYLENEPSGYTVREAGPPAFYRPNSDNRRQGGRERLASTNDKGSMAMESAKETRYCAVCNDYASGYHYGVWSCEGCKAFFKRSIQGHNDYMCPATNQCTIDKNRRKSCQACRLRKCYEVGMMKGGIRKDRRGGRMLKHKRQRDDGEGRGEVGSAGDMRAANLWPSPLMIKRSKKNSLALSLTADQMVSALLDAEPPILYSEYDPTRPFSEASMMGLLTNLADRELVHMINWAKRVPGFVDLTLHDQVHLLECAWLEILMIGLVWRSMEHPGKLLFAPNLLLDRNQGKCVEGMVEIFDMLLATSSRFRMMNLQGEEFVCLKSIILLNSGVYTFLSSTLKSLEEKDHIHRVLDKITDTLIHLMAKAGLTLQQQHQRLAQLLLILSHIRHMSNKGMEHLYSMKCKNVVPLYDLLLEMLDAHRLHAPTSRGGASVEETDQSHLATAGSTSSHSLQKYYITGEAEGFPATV
As to the kind of experiment: Relative binding affinity to ERalpha by radiometric binding assay relative to estradiol. Put shortly: as §1

The compound `Cc1ccc(C(=O)NCCCCn2c(-c3ccc(O)cc3)c(C)c3cc(O)ccc32)cc1` had a relative binding affinity (RBA) in experiment [1] of 0.048.

For `CCCCOc1ccc(Cn2c(-c3ccc(O)cc3)c(C)c3cc(O)ccc32)cc1`, the relative binding affinity (RBA) in experiment [1] is 1.2.

Consider `CCCCOCCCCCCn1c(-c2ccc(O)cc2)c(C)c2cc(O)ccc21`, for which, in experiment [1], the relative binding affinity (RBA) was 3.

For the compound `CCSC(SCC)c1ccc(OCCCn2c(-c3ccc(O)cc3)c(C)c3cc(O)ccc32)cc1`, in experiment [1], the relative binding affinity (RBA) turned out to be 0.084.

As to `Cc1c(-c2ccc(O)cc2)n(Cc2ccc(O)cc2)c2ccc(O)cc12`, the relative binding affinity (RBA) in experiment [2] was determined as 10; in experiment [1], 1.

For `CC(=O)NCCNCc1ccc(OCCCn2c(-c3ccc(O)cc3)c(C)c3cc(O)ccc32)cc1`, the values for the relative binding affinity (RBA) in experiment [2] and in experiment [1] were 2.17 and 0.24, respectively.

Regarding `COCCCCCCn1c(-c2ccc(O)cc2)c(C)c2cc(O)ccc21`, the relative binding affinity (RBA) in experiment [2] is 11; in experiment [1], 2.

As for `Cc1c(-c2ccc(O)cc2)n(CCCCCCO)c2ccc(O)cc12`, the relative binding affinity (RBA) came out at 13 in experiment [2] and 1.4 in experiment [1].

Regarding `COc1ccc(Cn2c(-c3ccc(O)cc3)c(C)c3cc(O)ccc32)cc1`, the results for the relative binding affinity (RBA) in experiment [2] and in experiment [1] were 11 and 6.5, respectively.
